Data taken from ChEMBL document CHEMBL1128315, “1-(Fluorobenzyl)-4-amino-1H-1,2,3-triazolo[4,5-c]pyridines: synthesis and anticonvulsant activity” (1995).

Experiments:
[1] = test system: Rattus norvegicus; assay: Anticonvulsant activity against maximal electroshock-induced seizures in Wistar rats following i.p. administration.; type: functional; conditions: ip
How it was run: (§1)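 Male Charles River Wistar rats; maximal electroshock seizure test. Compounds given as solutions or fine dispersions in water or 0.5% methyl cellulose, micronized if not fully soluble. ED50 is the dose protecting 50% against hind limb extension, calculated by Miller–Tainter. Values with a standard error used four doses, at least 12 rats each. Values without one used three doses, six rats each.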

[2] = test system: Rattus norvegicus; assay: Anticonvulsant activity against maximal electroshock-induced seizures in Wistar rats following p.o. administration.; type: functional; conditions: po; how it was run: as §1

Compound | ED50 [1] | ED50 [2]
CNc1nccc2c1nnn2Cc1ccccc1C(F)(F)F.Cl | > 25 mg/kg | –
CNc1nccc2c1nnn2Cc1ccc(F)cc1.Cl | 17 mg/kg | –
Cl.Nc1nccc2c1nnn2Cc1ccccc1 | 8.7 mg/kg | 20 mg/kg
CCN(C)c1nccc2c1nnn2Cc1ccccc1F.Cl | > 25 mg/kg | –
CC(C)Nc1nccc2c1nnn2Cc1ccccc1F.Cl | 14.2 mg/kg | > 25 mg/kg
Cl.Fc1ccccc1Cn1nnc2c(NCC3CC3)nccc21 | 40 mg/kg | –
CNc1nccc2c1nnn2Cc1cc(F)ccc1F.Cl | 5 mg/kg | –
Cl.Nc1nccc2c1nnn2Cc1ccccc1F | 28.4 mg/kg | 11.5 mg/kg
CNc1nccc2c1nnn2Cc1ccccc1.Cl | 6.3 mg/kg | 10 mg/kg
CCNc1nccc2c1nnn2Cc1ccccc1F.Cl | 8 mg/kg | 10 mg/kg
CCCNc1nccc2c1nnn2Cc1ccccc1F.Cl | 14.4 mg/kg | > 25 mg/kg
Cl.Fc1ccccc1Cn1nnc2c(NC3CC3)nccc21 | 5.6 mg/kg | –
CNc1nccc2c1nnn2Cc1cccc(F)c1.Cl | 10 mg/kg | –
CNc1nccc2c1nnn2Cc1ccccc1F.Cl | 4.6 mg/kg | 4.6 mg/kg
Cl.Nc1nccc2c1nnn2Cc1cc(F)ccc1F | 18 mg/kg | –
CNc1ncnc2c1ncn2Cc1ccccc1F [BW-A78U] | 1.7 mg/kg | 2.5 mg/kg
O=C1NC(=O)C(c2ccccc2)(c2ccccc2)N1 [PHENYTOIN] | 10 mg/kg | 20 mg/kg
